PG9 Ab binder – small molecules binding HIV-1 gp120 antibody PG9 | inhibition, % at 6.7 µM | AID 624416 | TR-FRET gp120-PG9 antibody binding | hit rate 0.43% among 360,000; in the data active = inhibition above about 8.5%
GalR3 antagonist – blocks the human galanin receptor 3. HEK293 GalR3-CNG cAMP membrane potential fluorescence; galR3 body fused to GalR1 C-terminus. inhibition, % at 3 µM. hit rate 0.44% among 360,000;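 active = inhibition above the screen-wide average plus 3 SD, cut at about 13% in these data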;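 also: forskolin and galanin both at EC90 stimulate the cells; cAMP rise reported by CNG channel membrane potential dye signal; 0% = forskolin plus galanin with DMSO and 100% = forskolin alone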
NR2E3 ag-1 – NR2E3 (human) agonism | Q9Y5X4 | GST-NR2E3/biotin-RetCOR TR-FRET, 1536-well | inhibition of corepressor binding, % at 4.78 µM | hit rate 0.12% among 320,000;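 active = percent inhibition above the cutoff of mean plus 3 SD of all tested compounds, set per screening campaign, cut at about 20% in these data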;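 also: 0% = DMSO wells and 100% = biotin wells as full block of FRET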
Target sequence (Q9Y5X4 whole entry, looked up): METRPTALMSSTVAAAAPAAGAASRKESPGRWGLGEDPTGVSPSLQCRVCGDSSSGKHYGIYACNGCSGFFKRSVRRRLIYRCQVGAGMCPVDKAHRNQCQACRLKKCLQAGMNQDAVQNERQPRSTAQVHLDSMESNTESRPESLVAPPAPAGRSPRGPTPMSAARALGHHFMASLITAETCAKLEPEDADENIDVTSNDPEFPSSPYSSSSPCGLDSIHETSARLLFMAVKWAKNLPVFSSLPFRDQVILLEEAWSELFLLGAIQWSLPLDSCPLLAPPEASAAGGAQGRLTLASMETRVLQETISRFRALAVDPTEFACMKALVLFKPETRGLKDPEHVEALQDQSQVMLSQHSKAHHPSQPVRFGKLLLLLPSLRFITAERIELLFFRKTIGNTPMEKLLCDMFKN
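System: GST-NR2E3 and biotin-RetCOR proteins; probe or stimulus: 7 nM biotin-RetCOR; doses: compound at 4.8 µM, single dose; schedule: Compound–protein incubation for 5 h at 4 °C; detection: time-resolved FRET; read-out: percent inhibition; controls: biotin wells as high control, 0.6% DMSO wells as low control; format: 1536-well plates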
NR1D1 modulator – modulates human Rev-erb alpha binding to DNA. P20393. Rev-erbα–FITC-DNA binding, fluorescence polarization, 90 min. activity, % at 10 µM. hit rate 0.79% among 370,000. AID 1259318;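 active = activity above about 14%, limit read from the data; passing the limit was not always enough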;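 also: 0% = DMSO wells with 35 nM protein and 100% = DMSO wells with 750 nM protein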
NR2E3 ag-2 – human photoreceptor-specific nuclear receptor agonism; CHO-S Gal4-NCOR/VP16-NR2E3 two-hybrid, luciferase; Q9Y5X4; AID 602229; hit rate 0.35% among 360,000; inhibition of corepressor binding, % at 3.98 µM;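 active = inhibition above the mean of all tested compounds plus 3 SD, cut at about 70% in these data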;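 also: 0% = DMSO with NR2E3 transfected cells and 100% = cells lacking NR2E3 construct; higher means lower luciferase signal from less NR2E3 corepressor binding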
NR2E3 ag conf – confirmation of human NR2E3 agonists | shares compounds with NR2E3 ag-2 | CHO-S mammalian two-hybrid NR2E3-NCOR, luciferase luminescence | inhibition, % at 3.98 µM | hit rate 51% among 2,300 | AID 624378;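 active = average inhibition above a cutoff equal to the mean inhibition of all tested compounds plus one SD, cut at about 70% in these data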;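 also: 0% = DMSO in NR2E3 cells and 100% = DMSO in cells lacking NR2E3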
VP16 counter – GAL4-VP16 reporter inhibition in NR2E3 agonist counterscreen | shares compounds with NR2E3 ag-2 | CHO-S GAL4-VP16 luciferase reporter, luminescence | inhibition, % at 3.98 µM | hit rate 29% among 2,300 | AID 624379;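 active = mean inhibition above a cutoff equal to the average over all tested compounds plus one standard deviation, cut at about 70% in these data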;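 also: luciferase from a UAS reporter driven by GAL4-VP16 transactivation; 0% = DMSO with VP16-transfected cells and 100% = DMSO with cells lacking VP16; higher means less reporter light so more repression of VP16 activity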
* hit, by the source's call; . = no result shown. Most compounds without a hit are left out; they make up all but 1.8% or so of the library.

SMILES	PG9 Ab binder	GalR3 antagonist	NR2E3 ag-1	NR1D1 modulator	NR2E3 ag-2	NR2E3 ag conf	VP16 counter
O=C(CSc1cccc[n+]1[O-])c1cc2ccccc2o1	.	.	2	.	78*	-22	-16
CC(=O)N1C[C@@H](c2c[nH]c3ccccc23)C=C[C@H]1C(=O)NS(=O)(=O)c1ccc(C)cc1	.	.	.	-1	.	.	.
Cc1ccccc1NC(=O)c1cccc2nc3ccccc3nc12	-2	-3	0	0	80*	96*	67
Cc1ccc(-c2nn3c(C)nnc3c3ccccc23)cc1S(=O)(=O)NCCO	0	-4	3	0	-9	.	.
C=CCn1c(SCC(=O)Nc2sccc2C(N)=O)nc2ccccc2c1=O	0	-4	-3	4	6	.	.
COc1cc(SC)ccc1C(=O)Nc1nc2ccccc2[nH]1	3	-11	6	16	110*	95*	91*
Cc1cc(C(=O)CSc2ccc(F)cc2)cc(C)c1OC(=S)N(C)C	0	-1	2	-2	63	43	9
COC(=O)[C@H](C(C)C)N(Cc1cn(Cc2ccccc2)nn1)S(=O)(=O)c1ccc(F)cc1Br	.	.	.	4	.	.	.
O=C(Cc1ccc(S(=O)(=O)N2CCOCC2)s1)N1CCN(c2cccc(C(F)(F)F)c2)CC1	.	.	-1	.	72*	81*	61
Cc1nc(NCc2ccc3c(c2)OCO3)c2oc3ccccc3c2n1	1	-2	0	4	57	50	32
COc1ccc(C(=O)Nc2ccccc2C(=O)NC(C(=O)NCc2ccco2)C(C)C)cc1 (centres undefined)	1	0	2	15	-21	.	.
CC(C)(C)c1ccc(-c2noc(CCC(=O)NCC3CCCO3)n2)cc1 (centres undefined)	0	-2	3	1	83*	73*	69
O=C(C1CCC1)N1CCc2cc(S(=O)(=O)NCC3COc4ccccc4O3)ccc21 (centres undefined)	1	-4	-2	2	67	60	37
CCOc1cc(CNCCc2ccc(S(N)(=O)=O)cc2)ccc1OCc1ccccc1	-1	-8	1	-7	3	.	.
Cc1sc(NC(=O)CN2CCOCC2)nc1-c1ccc2c(c1)CCN2S(=O)(=O)c1ccccc1	1	-7	3	-3	56	85*	71*
CCc1ccccc1NC(=O)CSc1nc2cc(C(=O)NCC3CCCO3)ccc2c(=O)n1CC1CCCO1 (centres undefined)	-1	-6	.	2	-15	.	.
COC(=O)C1CN(CCO)CCS(=O)(=O)N1Cc1cn(Cc2ccccc2Br)nn1 (centres undefined)	.	.	.	2	.	.	.
COc1ccc(/C=C(\C#N)c2nc3ccccc3[nH]2)cc1O	-6	-10	.	-1	-79	.	.
O=C(CSc1ncnc2ccccc12)Nc1ccc2c(c1)OCCO2	0	0	0	1	-37	.	.
CCCCCCCCCCCCN1[C@@H](CC(=O)O)c2cc(C(F)(F)F)ccc2S1(=O)=O	1	0	-3	-2	53	98*	30
O=C(Nc1ccc(Cl)c(Cl)c1)Nc1nc(-c2ccccc2)cs1	1	-12	1	2	18	.	.
COC(=O)c1cc(-c2ccc(Oc3ccccc3)cc2)c(=O)n2c1CCC2	.	.	.	6	.	.	.
CCN(C(=O)[C@@H](C)[C@@H](O)c1ccc(C(C)=O)cc1)c1ccccc1	.	.	.	-1	.	.	.
CC1Cc2cc(/C=C3/SC(=S)NC3=O)ccc2O1 (centres undefined)	-3	-3	-2	1	-58	.	.
C[C@@H]1CC[C@]2(C(=O)O[C@@H]3O[C@H](CO)[C@@H](O)[C@H](O)[C@H]3O)CC[C@]3(C)C(=CCC4[C@@]5(C)CC[C@H](O[C@@H]6OC[C@H](O)[C@H](O[C@@H]7O[C@H](CO)[C@@H](O)[C@H](O)[C@H]7O)[C@H]6O)C(C)(C)C5CC[C@]43C)C2[C@]1(C)O (some centres undefined)	0	0	.	0	-9	.	.
SMILES	PG9 Ab binder	GalR3 antagonist	NR2E3 ag-1	NR1D1 modulator	NR2E3 ag-2	NR2E3 ag conf	VP16 counter
CC(=O)Nc1ccc(S(=O)(=O)c2ccc(NC(C)=O)cc2)cc1	.	.	.	2	.	.	.
CNC(=O)CCc1nc(-c2ccc(C(C)(C)C)cc2)no1	-2	5	1	0	68	71*	76*
O=C(Nc1nc(-c2ccc(S(=O)(=O)N3CCCCCC3)cc2)cs1)c1ccccc1	-1	-5	-2	9	-6	.	.
Cc1cc(N/N=C/c2cccc(Cl)c2)nc(-n2nc(C)cc2C)n1	-2	-4	1	0	-25	.	.
O=[N+]([O-])c1ccc(O)c2ncccc12	-3	-1	-3	14	103*	81*	41
COc1ccc(S[C@]2(C(=O)N3CCN(c4ncccn4)CC3)CC(=O)N(C(=O)C3CC3)[C@@H]2c2ccc(OC)cc2)cc1	.	.	.	7	.	.	.
COCCn1c(SCc2ccc(Cl)cc2)nc2c1c(=O)[nH]c(=O)n2C	-3	-2	-2	4	-17	.	.
CCOC(=O)[C@@]12CN(C(=O)OC(C)(C)C)CC=C1N(Cc1ccc(OC)cc1)C(=O)[C@H]2CC(=O)N1CCCC1	.	.	.	-2	.	.	.
NC(=O)C(c1ccc(Cl)cc1)c1ccc(Sc2ccc(Cl)cc2)nn1 (centres undefined)	2	-8	6	0	65	87*	71
CCN(CC)c1nc2ccccc2[nH]c1=O	1	-7	2	5	-14	.	.
O=C(c1ccc(F)cc1)n1ccc2ccc(-c3ccc4ccn(Cc5ccccc5)c4c3)cc21	.	.	.	9	.	.	.
Cc1ccc(/C=C/C(=O)c2c(C)cc(C)[nH]c2=O)cc1	.	.	4	-6	49	45	29
CCC[C@H]1[C@@H](OC(=O)NCCc2ccccc2)CC[C@@]23CCCN2C(=O)CCC[C@@H]13	.	.	.	2	.	.	.
CC1(C(=O)NS(=O)(=O)c2ccc3ccccc3c2)CCN1C(=O)Cc1ccc(-c2ccccc2)cc1 (centres undefined)	-2	-6	.	-3	48	11	6
Cc1cc(C)cc(C(=O)OCCCN(C)C2CN(Cc3cn(Cc4ccccc4Cl)nn3)S(=O)(=O)C2)c1 (centres undefined)	.	.	.	9	.	.	.
COc1cc(/C=N/Nc2nc(Nc3ccc(C)cc3)nc(-n3nc(C)cc3C)n2)cc(OC)c1OC	-1	-5	-1	2	59	18	-18
CC(=O)Nc1ccc(/C=C/c2ccc3cccc([N+](=O)[O-])c3n2)cc1	-2	-1	-2	7	-86	.	.
COc1ccc(C(=O)Nc2ccc(N3CCOCC3)cc2)cc1S(=O)(=O)N1CCOCC1	-3	-2	.	1	-10	.	.
CC(=O)CC[C@@H]1CC[C@]2(CCCN(C(=O)c3ccc4ccccc4n3)C2)O1	.	.	.	-1	.	.	.

High-throughput results deposited in PubChem BioAssay by several laboratories.
